The source of these data is ChEMBL document CHEMBL4428038, “Overcoming chloroquine resistance in malaria: Design, synthesis and structure-activity relationships of novel chemoreversal agents” (Eur J Med Chem, 2016).

Activity calls are given as the source filed them. No cut-off for these calls is given here.

In data set [1] the test system is Plasmodium falciparum. Nature of the data set: Intrinsic antimalarial activity against intermediate chloroquine-resistant Plasmodium falciparum 7G8 isolate MRA-154 harboring CRT SVMNT haplotype mutant assessed as reduction in parasite viability at 500 nM. In kind it is functional, organism-based.
Data set [2] has as its system Plasmodium falciparum. In words: Intrinsic antimalarial activity against chloroquine-resistant Plasmodium falciparum Dd2 isolate MRA-156 harboring CRT K76T mutant assessed as reduction in parasite viability at 500 nM. In kind it is functional, organism-based.
Data set [3] in a line: Therapeutic index, ratio of IC50 for human AC10 cells to EC50 for chloroquine-resistant Plasmodium falciparum K1 isolate MRA-159 CRT CVIET haplotype mutant. In kind it is toxicity. The conditions noted are these: read-out: Ratio IC50/EC50. In short, it runs like this: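 Host-cell IC50 was measured by ATP-luminescence viability assay in TAMH hepatocytes (mean of n = 4 independent determinations) or AC10 cardiomyocytes. Each IC50 was divided by the K1 EC50, the concentration of chemoreversal agent that halves the chloroquine concentration needed for 50% parasite inhibition.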

Data set [4] has as its system Plasmodium falciparum. In words: Potentiation of chloroquine-induced antimalarial activity against chloroquine-sensitive Plasmodium falciparum 3D7 isolate MRA-102 assessed as reduction in chloroquine IC50 at 500 nM relative to chloroquine alone. In kind it is functional.
Data set [5] can be described thus: Inhibition of CRT CVIET haplotype mutant in chloroquine-resistant Plasmodium falciparum K1 isolate MRA-159 assessed as reversal of chloroquine resistance by measuring reduction in chloroquine IC50 relative to chloroquine alone. Summed up:
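Chloroquine IC50 was determined in the presence of a fixed 500 nM chemoreversal agent, against chloroquine alone. The RMI is the ratio of chloroquine IC50 with agent to chloroquine IC50 alone. Mean of n = 3; two-tailed t test versus chloroquine without agent.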

A short description of data set [6]: Resistance index, ratio of chloroquine IC50 for intermediate chloroquine-resistant Plasmodium falciparum 7G8 isolate MRA-154 CRT SVMNT haplotype mutant to chloroquine IC50 for chloroquine-sensitive Plasmodium falciparum 3D7 isolate MRA-102 at 500 nM. In short, it runs like this:
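Chloroquine IC50 was measured with the chemoreversal agent fixed at 500 nM in K1 or 7G8 and in sensitive 3D7 (means, n = 3). The resistance ratio is the chloroquine IC50 in K1 or 7G8 divided by the chloroquine IC50 in 3D7.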

In data set [7] the test system is Plasmodium falciparum. Nature of the data set: Intrinsic antimalarial activity against chloroquine/artemisinin-resistant Plasmodium falciparum NHP4773 harboring CRT K76T mutant assessed as reduction in parasite viability at 500 nM. In kind it is functional, organism-based.
Data set [8] concerns T1, Chloroquine resistance transporter (Plasmodium falciparum), Q9N623 [K76T].
T1 sequence (whole entry): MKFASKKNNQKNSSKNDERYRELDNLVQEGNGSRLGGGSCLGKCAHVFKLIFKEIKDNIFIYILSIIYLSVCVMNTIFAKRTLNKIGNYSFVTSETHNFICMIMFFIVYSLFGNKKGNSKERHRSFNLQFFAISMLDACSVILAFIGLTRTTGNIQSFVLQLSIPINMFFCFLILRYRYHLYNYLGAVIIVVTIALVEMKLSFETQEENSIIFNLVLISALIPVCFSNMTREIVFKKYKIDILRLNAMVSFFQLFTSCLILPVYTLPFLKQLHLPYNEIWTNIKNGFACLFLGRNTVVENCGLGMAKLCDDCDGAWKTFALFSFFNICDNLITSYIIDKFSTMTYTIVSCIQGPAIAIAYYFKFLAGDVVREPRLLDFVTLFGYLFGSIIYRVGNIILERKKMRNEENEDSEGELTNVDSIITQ
In words: Inhibition of CRT K76T mutant in chloroquine/artemisinin-resistant Plasmodium falciparum ARS233 assessed as reversal of chloroquine resistance by measuring reduction in chloroquine IC50 at 500 nM relative to chloroquine alone.

Data set [9] has the same test system. In words: Inhibition of CRT K76T mutant in chloroquine-resistant Plasmodium falciparum NHP4559 assessed as reversal of chloroquine resistance by measuring reduction in chloroquine IC50 at 500 nM relative to chloroquine alone.
Data set [10] shares this test system. In words: Inhibition of CRT K76T mutant in chloroquine/artemisinin-resistant Plasmodium falciparum NHP4773 assessed as reversal of chloroquine resistance by measuring reduction in chloroquine IC50 at 500 nM relative to chloroquine alone.

As to `c1ccc(CN[C@@H]2C3CCN(CC3)[C@@H]2Cc2ccccc2)cc1` (relative stereo), the outcome in [1], in [2] and in data set [7] was inactive. Moreover, the selectivity ratio in data set [3] was determined as 420. Further, the “Ratio IC50” value in data set [4] came out at 1.26; in data set [6], 3.9; in data set [8], 0.43; in data set [9] it was 0.47; in [10] it was 0.45. In data set [5], the EC50 is 0.17 µM.

As a reminder, the EC50 is the midpoint of the concentration-response curve.
